Data set [1] has as its target Mitogen-activated protein kinase 8 (Homo sapiens, UniProt P45983). Put plainly: Inhibition of recombinant JNK1 after 60 mins by TR-FRET assay.
In data set [2] the target is Mitogen-activated protein kinase 9 (Homo sapiens, UniProt P45984). Put plainly: Inhibition of recombinant JNK2 after 60 mins by TR-FRET assay. (In general: Time-resolved FRET reads energy transfer from a long-lived donor to a nearby acceptor.)
Data set [3] has as its target T1, Mitogen-activated protein kinase 10 (Homo sapiens, UniProt P53779). As to the kind of experiment: Inhibition of recombinant JNK3 after 60 mins by TR-FRET assay.
Data set [4] can be described thus: Metabolic stability in mouse liver microsomes assessed as compound remaining after 30 mins. It is filed as ADME, Microsome. To be noted: read-out: Stability. The essentials: (§1)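 Test compound incubated with mouse or human liver microsomes for 30 min. Read-out is the percent of parent compound remaining at the end of the incubation.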
Background: Microsomes from liver hold many membrane-bound enzymes, among them those of drug oxidation.

Data set [5] is described as follows: Metabolic stability in human liver microsomes assessed as compound remaining after 30 mins. It is filed as ADME, Microsome. To be noted: read-out: Stability. The essentials:
as §1

Data set [6] has as its target T2, Mitogen-activated protein kinase 1 (Homo sapiens, UniProt P28482). Put plainly: Inhibition of recombinant Erk2 after 60 mins by TR-FRET assay.
Data set [7] deals with Mitogen-activated protein kinase 14 (Homo sapiens, UniProt Q16539). As to the kind of experiment: Inhibition of recombinant p38alpha after 60 mins by TR-FRET assay.
The subject of the next data set is MDCK. Put plainly: Efflux ratio of permeability from […] side in MDCK cells expressing p-gp after 120 mins. It is filed as ADME, cell-based, Canis lupus familiaris. To be noted: dog, 2 h.
Data set [8] is described as follows: Solubility of compound in Hank's buffered salt solution. It is filed as physicochemical.
A further data set has as its system MDR1. Put plainly: Permeability from apical to basolateral side of MDCK cells expressing MDR1 after 120 mins. It is filed as ADME, cell-based, Canis lupus familiaris. To be noted: dog, read-out: permeability.
Data set [9] addresses Tyrosine-protein kinase ABL1 (Homo sapiens) (UniProt P00519). As to the kind of experiment: Inhibition of ABL1 at 10 uM.
In data set [10] the target is RAC-alpha serine/threonine-protein kinase (Homo sapiens) (UniProt P31749). Put plainly: Inhibition of AKT1 at 10 uM.
Data set [11] has as its target Calcium/calmodulin-dependent protein kinase type II subunit alpha (Homo sapiens) (UniProt Q9UQM7). As to the kind of experiment: Inhibition of CAMK2A at 10 uM.
In data set [12] the target is Cyclin-dependent kinase 1/cyclin B (Homo sapiens) (UniProt P06493+P14635+Q8WWL7+O95067). As to the kind of experiment: Inhibition of CDK1/cyclin B at 10 uM. It is filed as protein-complex assay.
Data set [13] concerns the target Cyclin-dependent kinase 2/cyclin A (Homo sapiens) (UniProt P24941+P20248+P78396). Put plainly: Inhibition of CDK2/cyclin A at 10 uM. The data set is classed as protein-complex assay.
In data set [14] the target is Cyclin-dependent kinase 5/CDK5 activator 1 (Homo sapiens) (UniProt Q00535+Q15078). As to the kind of experiment: Inhibition of CDK5/p25 at 10 uM. The data set is classed as protein-complex assay.
Data set [15] addresses Macrophage colony-stimulating factor 1 receptor (Homo sapiens) (UniProt P07333). As to the kind of experiment: Inhibition of CSF1R at 10 uM.
The target in data set [16] is Dual specificity tyrosine-phosphorylation-regulated kinase 1B (Homo sapiens) (UniProt Q9Y463). Put plainly: Inhibition of DYRK1B at 10 uM.
In data set [17] the target is Receptor tyrosine-protein kinase erbB-4 (Homo sapiens) (UniProt Q15303). Put plainly: Inhibition of ERBB4 at 10 uM.
In data set [18] the target is Receptor-type tyrosine-protein kinase FLT3 (Homo sapiens) (UniProt P36888). As to the kind of experiment: Inhibition of FLT3 at 10 uM.
Data set [19] deals with Glycogen synthase kinase-3 beta (Homo sapiens) (UniProt P49841). Put plainly: Inhibition of GSK3-beta at 10 uM.
In data set [20] the target is Insulin receptor (Homo sapiens) (UniProt P06213). Put plainly: Inhibition of INSR at 10 uM.
Data set [21] has as its target Tyrosine-protein kinase JAK1 (Homo sapiens) (UniProt P23458). As to the kind of experiment: Inhibition of JAK1 at 10 uM.
Data set [22] addresses Tyrosine-protein kinase Lck (Homo sapiens) (UniProt P06239). As to the kind of experiment: Inhibition of LCK at 10 uM.
Data set [23] has as its target T2, Mitogen-activated protein kinase 1. Put plainly: Inhibition of MAPK1 at 10 uM.
In data set [24] the target is Serine/threonine-protein kinase MARK2 (Homo sapiens) (UniProt Q7KZI7). As to the kind of experiment: Inhibition of MARK2 at 10 uM.
Data set [25] deals with Serine/threonine-protein kinase PAK 4 (Homo sapiens) (UniProt O96013). Put plainly: Inhibition of PAK4 at 10 uM.
In data set [26] the target is Platelet-derived growth factor receptor alpha (Homo sapiens) (UniProt P16234). As to the kind of experiment: Inhibition of PDGFRA at 10 uM.
The target in data set [27] is PI3-kinase p110-alpha/p85-alpha (Homo sapiens) (UniProt P27986+P42336). Put plainly: Inhibition of PIK3CA/PIK3R1 at 10 uM. It is filed as protein-complex assay.
Data set [28] addresses Serine/threonine-protein kinase PLK1 (Homo sapiens) (UniProt P53350). Put plainly: Inhibition of PLK1 at 10 uM.
Data set [29] deals with Serine/threonine-protein kinase PLK2 (Homo sapiens) (UniProt Q9NYY3). Put plainly: Inhibition of PLK2 at 10 uM.
Data set [30] has as its target Serine/threonine-protein kinase PLK3 (Homo sapiens) (UniProt Q9H4B4). As to the kind of experiment: Inhibition of PLK3 at 10 uM.
The target of data set [31] is cAMP-dependent protein kinase catalytic subunit alpha (Homo sapiens) (UniProt P17612). As to the kind of experiment: Inhibition of PRKACA at 10 uM.
Data set [32] has as its target Protein kinase C beta type (Homo sapiens) (UniProt P05771). As to the kind of experiment: Inhibition of PRKCB1 at 10 uM.
In data set [33] the target is Protein-tyrosine kinase 2-beta (Homo sapiens) (UniProt Q14289). Put plainly: Inhibition of PTK2B at 10 uM.
The test system of data set [34] is RAF proto-oncogene serine/threonine-protein kinase (Homo sapiens), P04049 [Y340D,Y341D]. As to the kind of experiment: Inhibition of RAF1 Y340D/Y341D mutant at 10 uM.
In data set [35] the target is Proto-oncogene tyrosine-protein kinase receptor Ret (Homo sapiens) (UniProt P07949). As to the kind of experiment: Inhibition of RET at 10 uM.
The target of data set [36] is Receptor-interacting serine/threonine-protein kinase 2 (Homo sapiens) (UniProt O43353). Put plainly: Inhibition of RIPK2 at 10 uM.
For data set [37], the target named is Rho-associated protein kinase 2 (Homo sapiens) (UniProt O75116). Put plainly: Inhibition of ROCK2 at 10 uM.
The target in data set [38] is Serine/threonine-protein kinase 16 (Homo sapiens) (UniProt O75716). As to the kind of experiment: Inhibition of STK16 at 10 uM.
The target in data set [39] is Serine/threonine-protein kinase 3 (Homo sapiens) (UniProt Q13188). Put plainly: Inhibition of STK3 at 10 uM.
The target of data set [40] is Tyrosine-protein kinase SYK (Homo sapiens) (UniProt P43405). Put plainly: Inhibition of SYK at 10 uM.
Data set [41] concerns the target Dual specificity protein kinase TTK (Homo sapiens) (UniProt P33981). As to the kind of experiment: Inhibition of TTK at 10 uM.
The target in data set [42] is Aurora kinase A (Homo sapiens) (UniProt O14965). Put plainly: Inhibition of AURKA at 10 uM.
Data set [43] addresses Serine/threonine-protein kinase Chk1 (Homo sapiens) (UniProt O14757). As to the kind of experiment: Inhibition of CHEK1 at 10 uM.
Data set [44] deals with Dual specificity protein kinase CLK1 (Homo sapiens) (UniProt P49759). As to the kind of experiment: Inhibition of CLK1 at 10 uM.
Data set [45] addresses T1, Mitogen-activated protein kinase 10. To be noted: 10 uM.

Molecules are shown by their SMILES.

Sequence of Mitogen-activated protein kinase 14 (Q16539 whole entry): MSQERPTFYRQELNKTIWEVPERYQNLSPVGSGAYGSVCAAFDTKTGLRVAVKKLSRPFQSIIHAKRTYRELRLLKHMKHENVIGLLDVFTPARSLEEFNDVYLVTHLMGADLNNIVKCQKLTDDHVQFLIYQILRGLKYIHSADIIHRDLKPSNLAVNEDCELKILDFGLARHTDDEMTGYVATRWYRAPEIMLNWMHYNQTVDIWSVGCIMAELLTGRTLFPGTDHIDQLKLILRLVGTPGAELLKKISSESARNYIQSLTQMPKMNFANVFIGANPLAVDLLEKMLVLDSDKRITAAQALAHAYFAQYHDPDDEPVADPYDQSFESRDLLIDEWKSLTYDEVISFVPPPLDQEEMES
T2 sequence (P28482 whole entry): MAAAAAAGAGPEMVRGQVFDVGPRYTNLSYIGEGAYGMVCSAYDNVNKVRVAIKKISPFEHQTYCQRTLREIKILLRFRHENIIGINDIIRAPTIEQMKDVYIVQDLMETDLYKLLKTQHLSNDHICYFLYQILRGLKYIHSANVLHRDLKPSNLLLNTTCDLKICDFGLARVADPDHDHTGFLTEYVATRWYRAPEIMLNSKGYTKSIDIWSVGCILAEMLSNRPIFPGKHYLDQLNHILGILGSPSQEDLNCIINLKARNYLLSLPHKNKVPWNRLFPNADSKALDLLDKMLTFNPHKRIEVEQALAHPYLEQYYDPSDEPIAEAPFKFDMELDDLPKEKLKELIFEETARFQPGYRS
T1 sequence (P53779 whole entry): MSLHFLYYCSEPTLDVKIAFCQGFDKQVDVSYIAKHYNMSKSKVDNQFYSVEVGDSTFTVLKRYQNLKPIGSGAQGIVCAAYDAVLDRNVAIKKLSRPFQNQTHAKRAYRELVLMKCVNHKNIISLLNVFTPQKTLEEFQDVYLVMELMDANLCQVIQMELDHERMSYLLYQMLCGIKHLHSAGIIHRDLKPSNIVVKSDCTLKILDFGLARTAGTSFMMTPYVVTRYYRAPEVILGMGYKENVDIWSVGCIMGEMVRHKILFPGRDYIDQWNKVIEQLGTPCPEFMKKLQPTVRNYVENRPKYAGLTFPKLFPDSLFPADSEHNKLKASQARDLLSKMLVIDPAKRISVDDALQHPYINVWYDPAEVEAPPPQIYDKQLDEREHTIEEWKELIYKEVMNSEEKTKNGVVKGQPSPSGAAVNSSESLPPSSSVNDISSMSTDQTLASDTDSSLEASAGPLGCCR
Sequence of Mitogen-activated protein kinase 9 (P45984 whole entry): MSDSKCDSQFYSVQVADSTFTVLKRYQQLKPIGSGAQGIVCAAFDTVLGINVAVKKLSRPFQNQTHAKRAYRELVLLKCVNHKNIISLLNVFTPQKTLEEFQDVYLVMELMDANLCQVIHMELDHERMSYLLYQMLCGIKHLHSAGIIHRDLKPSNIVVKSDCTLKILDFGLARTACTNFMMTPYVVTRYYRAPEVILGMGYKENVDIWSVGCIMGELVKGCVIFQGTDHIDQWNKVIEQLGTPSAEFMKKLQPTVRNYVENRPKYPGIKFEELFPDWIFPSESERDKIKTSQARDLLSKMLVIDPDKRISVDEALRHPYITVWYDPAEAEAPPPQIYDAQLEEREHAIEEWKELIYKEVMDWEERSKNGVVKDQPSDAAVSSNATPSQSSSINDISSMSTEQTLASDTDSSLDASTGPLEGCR
Sequence of Mitogen-activated protein kinase 8 (P45983 whole entry): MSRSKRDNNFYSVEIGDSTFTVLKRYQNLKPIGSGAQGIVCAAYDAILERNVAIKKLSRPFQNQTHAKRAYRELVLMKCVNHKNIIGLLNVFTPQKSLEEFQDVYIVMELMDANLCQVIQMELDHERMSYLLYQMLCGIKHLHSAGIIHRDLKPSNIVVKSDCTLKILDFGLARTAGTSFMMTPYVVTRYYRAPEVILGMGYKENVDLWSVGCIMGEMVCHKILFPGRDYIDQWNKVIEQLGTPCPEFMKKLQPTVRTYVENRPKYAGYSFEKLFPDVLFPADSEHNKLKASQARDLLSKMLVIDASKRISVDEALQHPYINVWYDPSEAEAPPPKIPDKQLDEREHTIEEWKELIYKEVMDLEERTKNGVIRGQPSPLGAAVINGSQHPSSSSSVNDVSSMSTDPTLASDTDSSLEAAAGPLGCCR
Sequence of Dual specificity tyrosine-phosphorylation-regulated kinase 1B (Homo sapiens) (Q9Y463 whole entry, looked up): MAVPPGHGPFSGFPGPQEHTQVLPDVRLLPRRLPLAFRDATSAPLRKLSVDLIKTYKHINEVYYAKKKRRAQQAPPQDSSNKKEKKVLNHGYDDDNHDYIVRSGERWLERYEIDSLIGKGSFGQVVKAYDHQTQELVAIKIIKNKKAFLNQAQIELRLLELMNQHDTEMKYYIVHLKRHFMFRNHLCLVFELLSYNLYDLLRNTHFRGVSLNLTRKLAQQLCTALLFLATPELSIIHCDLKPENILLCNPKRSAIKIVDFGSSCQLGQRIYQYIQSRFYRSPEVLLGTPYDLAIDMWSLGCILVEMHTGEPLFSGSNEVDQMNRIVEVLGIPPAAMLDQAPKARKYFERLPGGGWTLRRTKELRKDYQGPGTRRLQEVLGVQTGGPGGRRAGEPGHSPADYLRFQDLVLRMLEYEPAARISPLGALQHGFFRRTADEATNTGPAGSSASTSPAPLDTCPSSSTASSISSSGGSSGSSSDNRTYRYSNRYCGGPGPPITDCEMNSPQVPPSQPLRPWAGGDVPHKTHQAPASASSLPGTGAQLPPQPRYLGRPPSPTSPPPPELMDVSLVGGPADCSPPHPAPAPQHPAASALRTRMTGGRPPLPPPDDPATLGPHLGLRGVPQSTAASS
Sequence of Receptor-interacting serine/threonine-protein kinase 2 (Homo sapiens) (O43353 whole entry): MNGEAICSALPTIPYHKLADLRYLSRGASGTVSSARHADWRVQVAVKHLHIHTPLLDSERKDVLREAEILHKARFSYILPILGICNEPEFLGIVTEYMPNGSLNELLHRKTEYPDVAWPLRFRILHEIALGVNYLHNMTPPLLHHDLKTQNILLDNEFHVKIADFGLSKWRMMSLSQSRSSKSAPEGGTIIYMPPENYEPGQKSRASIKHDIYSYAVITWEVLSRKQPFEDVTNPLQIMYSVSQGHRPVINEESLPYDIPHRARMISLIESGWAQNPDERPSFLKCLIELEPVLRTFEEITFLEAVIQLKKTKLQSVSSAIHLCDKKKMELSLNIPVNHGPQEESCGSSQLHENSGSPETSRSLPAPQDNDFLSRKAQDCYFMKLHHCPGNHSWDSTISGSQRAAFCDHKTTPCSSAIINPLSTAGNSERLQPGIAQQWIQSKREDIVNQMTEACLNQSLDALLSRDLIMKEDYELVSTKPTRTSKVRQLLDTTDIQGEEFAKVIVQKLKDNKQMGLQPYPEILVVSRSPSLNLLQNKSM
Sequence of Tyrosine-protein kinase JAK1 (Homo sapiens) (P23458 whole entry): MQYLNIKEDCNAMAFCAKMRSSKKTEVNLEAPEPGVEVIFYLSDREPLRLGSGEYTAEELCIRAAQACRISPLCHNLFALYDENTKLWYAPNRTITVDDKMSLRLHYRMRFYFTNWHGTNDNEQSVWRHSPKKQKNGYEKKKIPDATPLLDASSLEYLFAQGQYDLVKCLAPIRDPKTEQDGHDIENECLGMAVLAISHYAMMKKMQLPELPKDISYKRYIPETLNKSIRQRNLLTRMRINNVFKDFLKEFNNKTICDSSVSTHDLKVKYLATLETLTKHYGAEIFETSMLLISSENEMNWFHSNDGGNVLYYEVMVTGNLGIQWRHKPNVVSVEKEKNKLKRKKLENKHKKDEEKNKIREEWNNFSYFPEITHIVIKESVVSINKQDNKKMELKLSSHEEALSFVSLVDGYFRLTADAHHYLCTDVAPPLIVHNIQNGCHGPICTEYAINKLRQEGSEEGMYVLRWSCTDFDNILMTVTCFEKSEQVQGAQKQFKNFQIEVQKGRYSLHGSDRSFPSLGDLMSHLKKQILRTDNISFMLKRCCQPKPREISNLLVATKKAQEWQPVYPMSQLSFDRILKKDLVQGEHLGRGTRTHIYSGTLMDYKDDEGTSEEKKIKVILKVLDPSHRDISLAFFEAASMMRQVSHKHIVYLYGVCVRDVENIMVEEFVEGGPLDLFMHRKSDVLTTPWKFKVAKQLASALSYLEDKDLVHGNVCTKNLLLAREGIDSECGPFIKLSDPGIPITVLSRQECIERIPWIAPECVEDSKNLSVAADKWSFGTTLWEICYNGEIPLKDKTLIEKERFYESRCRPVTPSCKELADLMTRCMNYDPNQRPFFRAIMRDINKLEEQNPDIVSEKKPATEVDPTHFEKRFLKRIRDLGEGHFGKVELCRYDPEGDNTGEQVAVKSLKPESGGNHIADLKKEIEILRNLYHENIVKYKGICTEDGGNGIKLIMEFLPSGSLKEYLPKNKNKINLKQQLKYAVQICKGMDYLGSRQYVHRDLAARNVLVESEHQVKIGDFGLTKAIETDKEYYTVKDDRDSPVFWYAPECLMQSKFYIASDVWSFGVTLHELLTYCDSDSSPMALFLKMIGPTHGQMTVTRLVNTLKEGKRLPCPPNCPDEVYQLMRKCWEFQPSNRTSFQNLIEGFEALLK
Sequence of Dual specificity protein kinase CLK1 (Homo sapiens) (P49759 whole entry, looked up): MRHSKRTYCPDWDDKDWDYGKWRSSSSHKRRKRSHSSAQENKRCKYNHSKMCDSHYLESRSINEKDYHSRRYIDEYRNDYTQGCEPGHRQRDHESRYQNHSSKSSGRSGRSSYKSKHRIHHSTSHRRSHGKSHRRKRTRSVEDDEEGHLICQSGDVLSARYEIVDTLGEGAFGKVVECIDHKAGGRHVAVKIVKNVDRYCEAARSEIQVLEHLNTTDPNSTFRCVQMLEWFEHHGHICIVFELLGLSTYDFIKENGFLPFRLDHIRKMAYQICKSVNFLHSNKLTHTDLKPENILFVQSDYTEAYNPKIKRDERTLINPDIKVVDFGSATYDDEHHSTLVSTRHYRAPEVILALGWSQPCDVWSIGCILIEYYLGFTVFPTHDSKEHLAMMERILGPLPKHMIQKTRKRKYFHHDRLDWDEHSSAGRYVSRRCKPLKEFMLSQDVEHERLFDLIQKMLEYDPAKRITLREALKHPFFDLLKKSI

Consider `O=C(Cc1cccc2cnccc12)Nc1scnc1-c1cnccn1`, for which the IC50 in data set [1] was 0.41 µM; in data set [2], 2 µM; in data set [3] it was 0.47 µM; in [6], above 50 µM; in [7] it was above 50 µM. Moreover, the remaining at 0.5 h is 3% in [4] and 2% in data set [5]. For the same compound, the Ratio in the data set on MDCK worked out at 0.73.
Turning to `O=C(Cc1cccc2cnccc12)Nc1ccsc1-c1cscn1`, the IC50 in [1] is 0.14 µM; in data set [2], 0.94 µM; in data set [3] it was 0.16 µM; in [6], above 50 µM; in data set [7] it was above 50 µM. Also, the figures for the remaining at 0.5 h in [4] and in [5] were 1% and 4%, respectively. For the same compound, in data set [8], the solubility was determined as 90 µM. Further, the Papp A→B at 2 h in the data set on MDR1 stood at 26.1 ×10⁻⁶ cm/s. The Ratio in the data set on MDCK is listed as 1.1.
With `COC(=O)c1ncsc1NC(=O)Cc1cccc2cnccc12`, the IC50 was 1.7 µM in data set [1]; 5.3 µM in data set [2]; 1.6 µM in data set [3]; above 50 µM in data set [6]; above 50 µM in [7]. The remaining at 0.5 h in data set [4] stood at 11%; in [5] it was 41%. Also, in the data set on MDCK, the Ratio turned out to be 0.8.
With `O=C(Cc1cccc2cnccc12)Nc1scnc1-c1cscn1`, the IC50 in [1] is 0.048 µM; in data set [2], 0.47 µM; in [3] it was 0.077 µM; in data set [6] it was above 50 µM; in data set [7], above 50 µM. In addition, the remaining at 0.5 h worked out at 50% in data set [4] and 79% in [5]. For the same compound, the Ratio with MDCK was 1.9. Also, the Inihibition in [9] came out at 7%; in data set [10] it was 2%; in data set [11], 9%; in data set [12], 4%; in data set [13], 9%; in [14], 9%. For the same compound, the Inihibition in data set [15] turned out to be 33%; in [16] it was 21%; in data set [17], 4%; in data set [18], 37%; in data set [19], 13%; in data set [20], 3%. For the same compound, the Inihibition in data set [21] is 4%; in [22] it was 6%; in data set [23] it was 16%; in [24] it was 8%; in data set [25] it was -4%; in data set [26], 7%. The Inihibition stood at 31% in data set [27]; 8% in [28]; 24% in [29]; 17% in [30]; 14% in [31]; 18% in data set [32]. The Inihibition in data set [33] was found to be 6%; in [34], 5%; in [35], 21%; in data set [36], 16%; in data set [37], 3%; in [38], 9%. Also, the Inihibition in data set [39] was 5%; in data set [40], 6%; in [41], 85%; in [42] it was 27%; in data set [43] it was 8%; in data set [44], 7%. In addition, the Inihibition in [45] is 69%.
Consider `O=C(Cc1cccc2cnccc12)Nc1scnc1-c1ncn[nH]1`, for which the IC50 was 0.71 µM in data set [1]; 2.6 µM in data set [2]; 0.82 µM in data set [3]; 24 µM in data set [6]; above 50 µM in data set [7]. The remaining at 0.5 h in data set [4] amounted to 15%; in data set [5], 14%. Further, the Ratio with MDCK stood at 5.
`O=C(Cc1cccc2ncccc12)Nc1ccsc1-c1nnc[nH]1`: the IC50 in [1] was 0.27 µM; in data set [2], 0.71 µM; in data set [3], 0.56 µM; in data set [6], above 50 µM. For the same compound, the remaining at 0.5 h in data set [4] stood at 23%; in data set [5], 67%. The solubility in [8] was above 100 µM. In addition, the Papp A→B at 2 h in the data set on MDR1 was 6 ×10⁻⁶ cm/s. The Ratio with MDCK is 4.2.
With `COc1ccc(CC(=O)Nc2ccsc2-c2cn(C)cn2)cc1`, the IC50 in data set [1] is 23.9 µM; in [2], above 50 µM; in data set [3], 31 µM; in data set [6], above 50 µM; in [7], above 50 µM. Besides, the values for the remaining at 0.5 h in data set [4] and in [5] were 1% and 49%, respectively. In the data set on MDR1, the Papp A→B at 2 h was 7 ×10⁻⁶ cm/s.

By IC50 is commonly meant the concentration that inhibits the measured activity by half. A word on the solubility: it is how much of the substance goes into solution per volume.

These data come from ChEMBL document CHEMBL1287787, “Design and synthesis of disubstituted thiophene and thiazole based inhibitors of JNK” (Bioorg Med Chem Lett, 2010).
